Measured values from different studies.
Target: Insulin-like growth factor 1 receptor (IGF1R, Homo sapiens, UniProt P08069)

Structure (SMILES)	read-out	method	tested at	remaining binding [%]
CC(C)(C)c1ccc(-c2nc(CBr)nn2-c2cccc(O)c2)cc1	cell-free assay	competition with immobilised ligand	10 µM	95
c1cnn2ncc(-c3ccnc(N4CCC45COC5)n3)c2c1	binding		1 µM	97
O=C1NC(c2ccccn2)Sc2ccccc21 (stereo not shown)	cell-free assay	competition with immobilised ligand	1 µM	80
COc1ncc2cc3ccccc3nc2c1C#N	cell-free assay	competition with immobilised ligand	5 µM	86
O=C(NCCCN1CCOCC1)c1ccc(Nc2ncc(Cl)c(-c3ccc(Cl)s3)n2)cc1	binding	competition with immobilised ligand	1 µM	44
CC(=O)c1c(NS(C)(=O)=O)c2cc(-c3ccc(Cl)cc3)c(-c3ccc(Cl)cc3Cl)nc2n(C)c1=O	cell-free assay	competition with immobilised ligand	1 µM	100
O=C(NCCCN1CCOCC1)c1ccc(Nc2nccc(-c3cc4ccccc4s3)n2)cc1	binding	competition with immobilised ligand	1 µM	100
CCS(=O)(=O)c1cc2cc(C[C@](O)(CC(C)(C)c3ccc(F)cc3C(N)=O)C(F)(F)F)[nH]c2cn1	cell-free assay	competition with immobilised ligand	1 µM	100
O=C(Nc1c[nH]nc1C(=O)NC1CCNCC1)c1cc(F)cc(F)c1	binding	competition with immobilised ligand	1 µM	100
CN(CCCC(F)(F)F)c1nccc(-c2cnn3ncccc23)n1	binding		1 µM	100
C[C@@H]1CN(c2ccc3ncc(-c4ccc5[nH]nc(C6CC6)c5c4)n3n2)C[C@H](C)O1	binding	competition with immobilised ligand	0.5 µM	100
C[C@@H]1CCN(c2nccc(-c3cnn4ncccc34)n2)C1	binding		1 µM	53
Cc1cnc(Nc2ccc(C(=O)N3CCC(N4CCCC4)CC3)cc2)nc1-c1cc2ccccc2s1	binding	competition with immobilised ligand	1 µM	45
NS(=O)(=O)c1cc(NC(=O)Cc2ccccc2)ccc1Oc1cccc(Cl)c1	cell-free assay	competition with immobilised ligand	1 µM	100
COc1cnc(Nc2cccc(S(N)(=O)=O)c2)nc1N1CCN(c2ccccc2)C(=O)C1	binding	competition with immobilised ligand	1 µM	100
CSc1cccnc1N1CCN(Cc2nc3ccccc3[nH]2)CC1	cell-free assay	competition with immobilised ligand	1 µM	100
CC1CCCN1c1nccc(-c2cnn3ncccc23)n1 (stereo not shown)	binding		1 µM	96
FC(F)(F)Oc1cccc(-c2cnc3ccc(-c4ccncc4)nn23)c1	cell-free assay	competition with immobilised ligand	5 µM	86
Cc1cnn2ncc(-c3ccnc(N(C)C)n3)c2c1	binding		1 µM	100
COc1cnc(Nc2cccc(S(N)(=O)=O)c2)nc1N1CCN(c2ccccc2)CC1	binding	competition with immobilised ligand	1 µM	100
CCOCCn1cc(C(=O)Nc2ccc(-n3nc(-c4cccnc4)cc3C(F)(F)F)cn2)ccc1=O	cell-free assay	competition with immobilised ligand	1 µM	96
N[C@@H]1CCN(c2nccc(-c3cnn4ncccc34)n2)C1	binding		1 µM	99
CN(c1ccnc(CNc2nc(Nc3ccc4c(c3)CC(=O)N4)ncc2C(F)(F)F)n1)S(C)(=O)=O	cell-free assay	competition with immobilised ligand	1 µM	100
CN(C)c1nccc(-c2cnc3ncccn23)n1	binding		1 µM	89
c1cncc(-c2cccc(Nc3nccc(NC4CCCCC4)n3)c2)c1	binding	competition with immobilised ligand	10 µM	67
